# Assay results taken from ChEMBL document CHEMBL2311392, “Differential interactions of rifabutin with human and bacterial membranes: implication for its therapeutic and toxic effects” (J Med Chem, 2013).
# Legend:
# [1] = Drug localization in DPH-PA probe-labeled DMPG liposomes at 42 +/- 0.1 degC by fluorescence quenching; format: physicochemical
# Summary of the method: (§1)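 LUVs (100 nm extrusion) of DMPC or DMPG at 500 μM total lipid in HEPES 0.01 M, I = 0.1 M (NaCl), pH 7.4, labelled with DPH or DPH-PA (probe:lipid 1:300). Drug (0–27 μM) incubated 30 min at 37.0 °C in the dark. Steady-state intensity (ex 357/360, em 427/430 nm) and lifetime read, corrected for quencher absorbance. Membrane drug concentration taken from Kp. Stern–Volmer constants obtained at 37.0 and 42.0 °C.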
# [2] = Drug localization in DPH probe-labeled DMPC liposomes at 42 +/- 0.1 degC by fluorescence quenching; format: physicochemical; summary of the method: as §1
# [3] = test system: Lipid bilayer; assay: Binding affinity to DPH-PA probe-labeled DMPC liposomes assessed as binding constant by fluorescence quenching assay; summary of the method: as §1
# [4] = Drug localization in DPH-PA probe-labeled DMPG liposomes at 37 +/- 0.1 degC by fluorescence quenching; format: physicochemical; summary of the method: as §1
# [5] = test system: Lipid bilayer; assay: Binding affinity to DPH-PA probe-labeled DMPC liposomes assessed as main phase transition temperature at 30 uM by steady-state fluorescence anisotrope (reference value: 24.6 +/- 0.3 degC); details: Microsome
# [6] = test system: Lipid bilayer; assay: Binding affinity to DPH probe-labeled DMPC liposomes assessed as binding constant by fluorescence quenching assay; summary of the method: as §1
# [7] = Drug localization in DPH-PA probe-labeled DMPC liposomes at 42 +/- 0.1 degC by fluorescence quenching; format: physicochemical; summary of the method: as §1
# [8] = test system: Lipid bilayer; assay: Binding affinity to DPH probe-labeled DMPG liposomes assessed as binding constant by fluorescence quenching assay; summary of the method: as §1
# [9] = Drug localization in DPH-PA probe-labeled DMPC liposomes at 37 +/- 0.1 degC by fluorescence quenching; format: physicochemical; summary of the method: as §1
# [10] = Drug localization in DPH probe-labeled DMPG liposomes at 42 +/- 0.1 degC by fluorescence quenching; format: physicochemical; summary of the method: as §1
# [11] = test system: Lipid bilayer; assay: Binding affinity to DPH probe-labeled DMPC liposomes assessed as main phase transition temperature at 30 uM by steady-state fluorescence anisotrope (reference value: 24.4 +/- 0.2 degC)
# [12] = Drug localization in DPH probe-labeled DMPC liposomes at 37 +/- 0.1 degC by fluorescence quenching; format: physicochemical; summary of the method: as §1
# [13] = test system: Lipid bilayer; assay: Binding affinity to DPH-PA probe-labeled DMPG liposomes assessed as binding constant by fluorescence quenching assay; summary of the method: as §1
# [14] = Drug localization in DPH probe-labeled DMPG liposomes at 37 +/- 0.1 degC by fluorescence quenching; format: physicochemical; summary of the method: as §1
# [15] = test system: Lipid bilayer; assay: Binding affinity to DPH-PA probe-labeled DMPG liposomes assessed as main phase transition temperature at 30 uM by steady-state fluorescence anisotrope (reference value: 23.9 +/- 0.3 degC); details: Microsome
# [16] = test system: Lipid bilayer; assay: Binding affinity to DPH probe-labeled DMPG liposomes assessed as main phase transition temperature at 30 uM by steady-state fluorescence anisotrope (reference value: 24.1 +/- 0.5 degC)
compound,measurement,setting,value
CO[C@H]1/C=C/O[C@@]2(C)Oc3c(C)c(O)c4c(c3C2=O)C2=NC3(CCN(CC(C)C)CC3)NC2=C(NC(=O)/C(C)=C\C=C\[C@H](C)[C@H](O)[C@@H](C)[C@@H](O)[C@@H](C)[C@H](OC(C)=O)[C@@H]1C)C4=O [RIFABUTIN],KSV,[1],121 M⁻¹
same,KSV,[2],156 M⁻¹
same,Kq,[3],2.9e+10 M⁻¹ s⁻¹
same,KSV,[4],181 M⁻¹
same,Tm,[5],24.5 °C
same,Kq,[6],2.7e+10 M⁻¹ s⁻¹
same,KSV,[7],76 M⁻¹
same,Kq,[8],1.9e+10 M⁻¹ s⁻¹
same,KSV,[9],165 M⁻¹
same,KSV,[10],132 M⁻¹
same,Tm,[11],24.5 °C
same,KSV,[12],216 M⁻¹
same,Kq,[13],2.6e+10 M⁻¹ s⁻¹
same,KSV,[14],167 M⁻¹
same,Tm,[15],24.2 °C
same,Tm,[16],24.4 °C
